Results on 4 compounds are retold here after ChEMBL document CHEMBL1140915, “Second-generation highly potent and selective inhibitors of the hepatitis C virus NS3 serine protease” (J Med Chem, 2009).

SMILES strings stand for the structures.

Series [1] is described as follows: AUC in rat at 10 mg/kg, po administered with 20% HPBCD. Type of series: ADME, organism-based. Also noted: dose 10 mg/kg, route oral. Conditions: plasma.
Series [2] in a line: Drug level in rat liver after 6 hrs. Format: ADME, tissue-based. The settings on record: read-out: Drug uptake. Put shortly:
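In rat, compound level in liver was measured 6 h after dosing in 0.4% MC and reported as ng/g tissue.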

Series [3] in a line: Inhibition of HCV NS3 protease in absence of human serum. Also noted: species or system Hepacivirus hominis. An outline of the steps:
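Continuous enzymatic assay using NS4A-tethered single-chain HCV NS3 serine protease, without human serum. Ki* is the equilibrium constant, which includes the reversible covalent ketone–serine bond. Compounds were tested as P1 diastereomer mixtures (2:1 to 1:2) that equilibrate rapidly under assay conditions.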

Another series deals with Hepatitis C virus. In words: Antiviral activity against HCV assessed as inhibition of virus replication by cell based assay in absence of human serum. Type of series: functional, Hepacivirus hominis. An outline of the steps:
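Replicon-based cellular assay run without human serum. EC90 is the concentration that inhibits replicon replication by 90%. Compounds were tested as rapidly equilibrating P1 diastereomer mixtures.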

The nature of series [4]: Half life in monkey at 1 mg/kg, iv administered with 0.4% hydroxypropyl methylcellulose. Also noted: dose 1 mg/kg, route intravenous. Conditions: rhesus monkey, in vivo. Type of series: ADME, organism-based, Macaca mulatta.
Series [5] in a line: Half life in rat at 3 mg/kg, iv administered with 0.4% hydroxypropyl methylcellulose. Type of series: ADME, organism-based. The settings on record: in vivo. Set-up: dose 3 mg/kg, route intravenous.
The nature of series [6]: AUC in monkey at 3 mg/kg, po administered with 0.4% hydroxypropyl methylcellulose. Format: ADME, organism-based, Macaca mulatta. Conditions: rhesus monkey, in vivo. Also noted: dose 3 mg/kg, route oral.
The nature of series [7]: Bioavailability in rat at 10 mg/kg, po administered with 0.4% hydroxypropyl methylcellulose. Format: ADME, organism-based. The settings on record: in vivo.
Series [8] is described as follows: Bioavailability in monkey at 3 mg/kg, po administered with 0.4% hydroxypropyl methylcellulose. Format: ADME, organism-based, Macaca mulatta. The settings on record: rhesus monkey, in vivo.
Series [9] can be described thus: AUC in rat at 10 mg/kg, po administered with 0.4% hydroxypropyl methyl cellulose. Format: ADME, organism-based. Set-up: dose 10 mg/kg, route oral. Conditions: in vivo.
The nature of series [10]: AUC in dog at 2 mg/kg, iv administered with 0.4% hydroxypropyl methylcellulose. Type of series: ADME, organism-based, Canis lupus familiaris. Set-up: dose 2 mg/kg, route intravenous. The settings on record: in vivo.
Series [11] can be described thus: Bioavailability in dog at 3 mg/kg, po administered with 0.4% hydroxypropyl methylcellulose. The settings on record: in vivo. Type of series: ADME, organism-based, Canis lupus familiaris.
Series [12] is described as follows: AUC in dog at 3 mg/kg, po administered with 0.4% hydroxypropyl methylcellulose. Format: ADME, organism-based, Canis lupus familiaris. Set-up: dose 3 mg/kg, route oral. Conditions: in vivo.
The nature of series [13]: Selectivity for HCV NS3 protease over human neutrophil elastase. An outline of the steps:
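Compounds were also assayed against human neutrophil elastase. Selectivity is expressed as the HNE/HCV ratio of the two enzyme potencies.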

A short description of series [14]: AUC in monkey at 1 mg/kg, iv administered with 0.4% hydroxypropyl methylcellulose. Format: ADME, organism-based, Macaca mulatta. Set-up: dose 1 mg/kg, route intravenous. Conditions: rhesus monkey, in vivo.
The nature of series [15]: AUC in rat at 3 mg/kg, iv administered with 0.4% hydroxypropyl methylcellulose. Format: ADME, organism-based. Set-up: dose 3 mg/kg, route intravenous. The settings on record: in vivo.
The nature of series [16]: Half life in dog at 2 mg/kg, iv administered with 0.4% hydroxypropyl methylcellulose. Format: ADME, organism-based, Canis lupus familiaris. Also noted: dose 2 mg/kg, route intravenous. The settings on record: in vivo.

Turning to `C=CCNC(=O)C(=O)C(CC1CC1)NC(=O)[C@@H]1[C@@H]2[C@H](CN1C(=O)[C@@H](NC(=O)NC(CN1C(=O)CC(C)(C)CC1=O)C(C)(C)C)C(C)(C)C)C2(C)C` (single isomer, unassigned), the area under the curve (AUC) (commonly the area under the concentration-time curve, a measure of exposure) in [1] was 1.2 µM·h; in series [6], 0.1 µM·h; in [9] it was 0.9 µM·h; in [10], 2.2 µM·h; in [12] it was 1.2 µM·h; in series [14], 0.7 µM·h. Moreover, in series [15], the area under the curve (AUC) worked out at 1.6 µM·h. Moreover, in [2], the concentration at 6 h worked out at 1800 ng/g. Affinity in [3] was put at a Ki of 0.004 µM. The EC90 (usually the concentration needed for an effect of 90%) in the series on Hepatitis C virus is 0.03 µM. The half-life (as a rule, the time needed for the level to fall by half in the phase considered) is 2.3 h in series [4], 7.4 h in series [5] and 2.7 h in series [16]. Further, the bioavailability (commonly the share of a dose that reaches the circulation, judged against a reference dose that is usually intravenous) in [7] is 22%; in series [8] it was 4%; in series [11] it was 35%. Also, the Ratio in series [13] came out at 7100.

`C=CCNC(=O)C(=O)C(CCCC)NC(=O)[C@@H]1[C@@H]2[C@H](CN1C(=O)[C@@H](NC(=O)NC(CN1C(=O)CC(C)(C)CC1=O)C(C)(C)C)C1CCCCC1)C2(C)C` (single isomer, unassigned): in [1], the exposure (AUC) is 0.45 µM·h. For the same compound, the affinity in series [3] corresponds to a Ki of 0.002 µM. Further, the EC90 in the series with Hepatitis C virus was found to be 0.045 µM. Also, the Ratio in [13] is 2400.

`C=CCNC(=O)C(=O)C(CCC1CC1)NC(=O)[C@@H]1[C@@H]2[C@H](CN1C(=O)[C@@H](NC(=O)NC(CN1C(=O)CC(C)(C)CC1=O)C(C)(C)C)C(C)(C)C)C2(C)C` (single isomer, unassigned): in [1], the area under the curve (AUC) was found to be 0.5 µM·h. In addition, in series [3], the Ki (as a rule, the dissociation constant of the complex between target and ligand, obtained from inhibition or displacement) amounted to 0.007 µM. In addition, the EC90 in the series on Hepatitis C virus was 0.03 µM. For the same compound, in series [13], the Ratio stood at 11000.

With `CC(C)(C)NC(=O)N[C@H](C(=O)N1C[C@H]2[C@@H]([C@H]1C(=O)NC(CC1CCC1)C(=O)C(N)=O)C2(C)C)C(C)(C)C` (stereo partly drawn) [BOCEPREVIR], affinity in series [3] was put at a Ki of 0.014 µM. Moreover, in the series with Hepatitis C virus, the concentration for an effect of 90% (EC90) amounted to 0.35 µM. For the same compound, in series [8], the bioavailability was found to be 4%.
